TRPN1 ag: zebrafish TRPN1 channel agonists, primary screen, cell-based, HEK293, calcium fluorescence | hit rate 0.18% among 220,000 | HEK293 zebrafish TRPN1-YFP, Fluo-8 calcium fluorescence; 100% = response to 87 µM carbachol | activation, % at 3 µM | AID 1424, 2008 | transient receptor potential cation channel N1 (TRPN1/NompC), Danio rerio;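 active = activation above its plate's cutoff, the mean activation of test wells on that plate plus 3 SD, cut at about 19% in these data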;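 also: 0% = DMSO alone and 100% = 87 µM carbachol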
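Material: zebrafish TRPN1-YFP in HEK293 cells. Doses: one dose of 3 µM, 0.3% DMSO. Incubation: dye 1 h 37 °C plus 30 min RT. Measured by: intracellular calcium fluorescence with Fluo-8.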
CRFBP-R2 agonist: agonists of CRF-BP/CRF-R2 complex, primary screen, cell-based, HEK293, calcium dye fluorescence, uHTS | activation, % at 13.2 µM | AID 588473, 2011 | hit rate 0.46% among 350,000 | calcium dye fluorescence (FLIPR); percent of saturating CRF peptide response | CRF-binding protein / CRF receptor 2 complex (human);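 active = activation of at least 50%, plus an integration ratio under a set limit after plate pattern correction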;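 also: plate controls were neutral control wells without compound for no effect and CRF at EC100 for full effect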
TRPML3 agonist: human TRPML3 channel agonists, primary screen, cell-based, HEK293 TRPML3-YFP, Fluo-8 calcium fluorescence, 3 µM | 100% = the carbachol control signal | activation, % at 3 µM | hit rate 0.29% among 220,000 | Mucolipin-3 (Homo sapiens), Q8TDD5 | AID 1448, 2008;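 active = activation above its plate's cutoff, the mean activation of the plate's test wells plus 3 SD, cut at about 12% in these data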;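 also: 0% = DMSO only wells and 100% = carbachol wells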
Target sequence (Q8TDD5 whole entry, looked up): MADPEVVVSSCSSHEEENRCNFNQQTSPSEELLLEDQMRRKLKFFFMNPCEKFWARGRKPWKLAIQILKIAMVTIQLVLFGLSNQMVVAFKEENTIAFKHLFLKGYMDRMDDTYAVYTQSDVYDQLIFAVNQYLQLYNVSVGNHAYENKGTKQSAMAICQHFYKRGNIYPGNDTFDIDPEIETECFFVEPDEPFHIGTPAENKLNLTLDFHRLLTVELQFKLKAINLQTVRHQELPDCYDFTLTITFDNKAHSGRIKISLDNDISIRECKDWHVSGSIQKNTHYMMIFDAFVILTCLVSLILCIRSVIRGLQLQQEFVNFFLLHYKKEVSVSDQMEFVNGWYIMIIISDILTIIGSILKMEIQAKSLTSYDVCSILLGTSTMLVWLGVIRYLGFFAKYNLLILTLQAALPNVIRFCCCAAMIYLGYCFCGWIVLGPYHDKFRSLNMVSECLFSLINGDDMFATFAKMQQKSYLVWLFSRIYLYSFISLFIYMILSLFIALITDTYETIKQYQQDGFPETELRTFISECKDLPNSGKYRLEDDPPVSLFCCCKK
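Test system: HEK293 cells stably carrying human TRPML3-YFP; Doses: single dose, 3 µM final nominal compound, 0.3% DMSO final; Schedule: dye loading 1 h 37 °C then 30 min ambient, 125 s read; Technique: Fluo-8 calcium fluorescence; Benchmarks: high control carbachol 87 µM, low control DMSO.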
CRFBP-R2 block: antagonists of CRF-BP/CRF-R2 complex, primary screen, cell-based, HEK293, calcium dye fluorescence, uHTS; AID 588475, 2011; CRF-induced calcium fluorescence; hit rate 0.59% among 350,000; inhibition, % at 11.8 µM;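 active = inhibition of the ligand-induced calcium signal above about 50% at the single tested concentration, limit read from the data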
Numbers without * were called inactive; nt = no result shown. Only some compounds are listed: those with a hit (about 1.2% of all), similar ones and a draw of the others.

SMILES	TRPN1 ag	CRFBP-R2 agonist	TRPML3 agonist	CRFBP-R2 block
Cc1ccc(S(=O)(=O)N2CCC(C(=O)N3CCC3)CC2)cc1	nt	-0.3	nt	14.4
Cc1ccccc1-n1ncc2c(SCC(=O)NC3CCCC3)ncnc21	nt	-1.4	nt	0.9
O=C(NCc1ccccc1Br)c1cccc2c1C(=O)c1ccc(N3CCC(Cc4ccccc4)CC3)cc1S2(=O)=O	nt	60.6*	nt	-34.5
CN1CCc2c(sc3c2C(=O)NC(c2cccs2)N3)C1 (stereo not given)	0.6	57.6*	0.8	-42.4
COc1cccc(NC(=O)CS(=O)(=O)c2cccc3nsnc23)c1	nt	-1.8	nt	6.2
COc1cc([N+](=O)[O-])ccc1-c1ccc(/C=N/NC(=O)OC(C)(C)C)o1	3.7	57.2*	1.6	-28.8
O=C(N/N=C/C1=C(N2CCOCC2)C(=C\c2ccccc2)/CC1)Nc1ccccc1	1.9	0.9	0.8	-31.1
CNC(=O)NC(=O)COC(=O)c1ccc(-n2c(C)ccc2C)cc1	1.1	-2.8	0.5	22.5
CC1Cc2ccccc2N1C(=O)Cn1c(=O)oc2cc(S(=O)(=O)NC3CCCC3)ccc21 (stereo not given)	1.6	2.7	-0.9	1.3
COc1cccc(C2C(C(=O)c3ccc(C)o3)=C(O)C(=O)N2CCN2CCOCC2)c1OC (stereo not given)	nt	-1.4	nt	123.6*
O=C1C(=Cc2cccs2)C(=O)c2ccccc21	2.4	0.1	1.0	54.7*
O=C(NCCCO)/C(=C/c1ccc(-c2cccc([N+](=O)[O-])c2)o1)NC(=O)c1ccccc1	-0.4	1.8	0.4	-4.3
COC(=O)[C@H]1C[C@@H]1[C@H](NC(=O)[C@H]1C[C@@H]1[C@H](NC(=O)OCc1ccccc1)c1ccccc1)c1ccccc1	-1.2	0.9	-0.5	14.7
CCOC(=O)c1nnn(CC(=O)N2N=C(c3ccccc3)CC2c2ccccc2)c1C(=O)OCC (stereo not given)	0.2	-0.7	-0.3	70.9*
CCN1C(=O)/C(=C\C=C\c2ccccc2[N+](=O)[O-])SC1=S	0.5	-0.6	0.7	68.6*
C[C@H](NC(=O)c1[nH]cnc1C(=O)Nc1ccc(CNC(=O)OC(C)(C)C)cc1)C(=O)OCc1ccccc1	nt	0.4	nt	0.9
COC(=O)C1=C(C)N(c2ccc(OC)cc2)C(C)=C(C(=O)OC)C1c1ccccc1	-1.7	-3.2	-0.3	51.8*
COc1ccc(-c2c(C)nn3c(N4CCCCCC4)cc(C)nc23)cc1OC	nt	-1.7	nt	55.6*
Cc1ccsc1C(=O)NCCc1c[nH]c2ccccc12	nt	-0.2	nt	5.3
COc1ccc(N(CC(=O)NCCc2ccc(C)cc2)S(=O)(=O)c2c(C)noc2C)cc1	nt	1.4	nt	3.7
COC(=O)CNC(=O)CSc1nc2sc(-c3ccccc3)cc2c(=O)n1-c1ccccc1	nt	0.3	nt	16.2
CN(Cc1ccc([N+](=O)[O-])cc1)c1ccccc1	nt	-6.0	nt	55.2*
COc1cc(C=O)ccc1Oc1cnccn1	3.0	0.5	-0.2	55.9*
C=C(C)Cn1c(=O)c2c(nc3n2CC(C)CN3Cc2ccccc2)n(C)c1=O (stereo not given)	nt	-2.1	nt	87.5*
CCN(CC(=O)Nc1ccccc1OC)C(=O)c1ccc(NC(=O)c2cccs2)cc1	nt	-0.2	nt	-7.3
SMILES	TRPN1 ag	CRFBP-R2 agonist	TRPML3 agonist	CRFBP-R2 block
CC(=O)N1N=C(C)CC1c1ccc(O)cc1 (stereo not given)	-0.6	1.4	0.6	-6.8
CCCc1nnc(NC(=O)C(=O)NCCN(C)C)s1	-0.7	-1.1	0.8	-0.4
O=C1CCc2cc(S(=O)(=O)N3CCC(C(=O)NC4CCCCCCC4)CC3)ccc2N1	-0.9	0.1	-0.2	68.5*
CCOc1ncccc1C(=O)OCC(=O)Nc1ccc(C)c(S(=O)(=O)N2CCOCC2)c1	4.8	0.5	-0.5	4.2
Cc1ccc(S(=O)(=O)NC2=NCN(C3CCN(Cc4ccccc4)CC3)CN2)cc1	0.1	0.0	0.3	108.9*
CCOC(=O)C1=C(O)/C(=C/c2cn(CC(=O)NCC3CCCO3)c3ccccc23)SC1=Nc1ccc(C)cc1 (stereo not given)	1.1	60.9*	1.0	-18.2
Cc1ccc(Sc2c(O)c3ccccc3n(C)c2=O)cc1	-0.2	-1.5	-0.6	2.3
CCOC(=O)c1cc(C#N)c(N2CCN(c3ccccn3)CC2)nc1-c1ccccc1	-0.7	6.5	1.1	54.2*
CC(=O)Nc1ccc(OCCC[n+]2ccccc2)cc1	-0.5	1.3	0.9	7.0
Cc1cc(C)n(-c2nc3ccccc3c(=O)n2OCC(=O)N(C)C)n1	-0.4	-1.2	0.4	-22.4
CCOc1cccc(NC(=O)C2CCCN(S(=O)(=O)c3ccc(-n4cnnn4)cc3)C2)c1 (stereo not given)	0.4	-1.6	-0.6	25.8
C[C@@H]1CCCCO[C@@H](CN(C)Cc2ccccc2)[C@@H](C)CN([C@H](C)CO)C(=O)c2cc(N(C)C)ccc2O1	nt	-0.5	nt	-6.8
CCOC(=O)C1=C(N)Oc2cc(O)ccc2C1c1ccc([N+](=O)[O-])cc1 (stereo not given)	0.8	-0.4	1.0	-0.2
O=C(CO/N=C/c1ccccc1Cl)N1CCCc2ccccc21	-2.3	-6.0	-0.9	30.9
Cn1cc(/C=C2\SC(=S)N(NC(=O)c3ccccc3)C2=O)c2ccccc21	2.8	71.9*	1.8	-112.3
COc1ccc(C2=Nc3ccccc3C2(O)CCN2C(=O)c3ccccc3C2=O)cc1 (stereo not given)	nt	31.0	nt	67.2*
CCOc1ccc(NC(=O)CN2C(=O)NC(C)(c3ccc(OC(F)F)cc3)C2=O)cc1 (stereo not given)	nt	73.7*	nt	-72.3
CCN1/C(=C/c2ccc3cc(C)ccc3[n+]2CC)Sc2cc(C)ccc21	33.0*	131.4*	12.7*	-183.8
COc1cccc(C2=CC(c3ccccc3)n3nnnc3N2)c1 (stereo not given)	-1.1	1.1	-1.5	-27.3
Cc1nc(NC(=O)c2ccc(Br)o2)sc1C	-0.6	-2.1	0.7	-2.1
CC(C)CC(=O)Nc1ccc(C(=O)COC(=O)Cc2n[nH]c(=O)c3ccccc23)cc1	nt	51.4*	nt	-20.1
Cn1c2ccccc2c(=O)c2c(=O)n(C3CCCCC3)c(-c3cccs3)nc21	-1.4	116.1*	0.2	-17.6
CCc1nnc(NC(=S)Nc2ccccc2)s1	-0.1	-2.0	0.4	56.9*
CCOC(=O)N1CCN(S(=O)(=O)c2ccc(C)c(C)c2C)CC1	0.6	-0.8	0.1	93.8*
N/C(=N\S(=O)(=O)c1cccs1)c1ccccc1Cl	nt	-0.3	nt	7.8
CC(Sc1nnc(Cc2cccs2)n1C1CC1)C(=O)NC1CCS(=O)(=O)C1 (stereo not given)	nt	0.6	nt	63.1*
O=C(Nc1cccc(F)c1)c1cc(S(=O)(=O)N2CCOCC2)ccc1N1CCCC1	nt	66.2*	nt	-34.7
O=C(c1ccccc1)c1nc2ccccc2[nH]c1=O	-0.4	-0.9	-0.3	66.8*
C=CCOc1ccc(C2C(C(=O)c3cccs3)=C(O)C(=O)N2c2nnc(C)s2)cc1 (stereo not given)	2.3	26.9	2.9	10.4
CC1(c2ccc(OC(F)F)cc2)NC(=O)N(CC(=O)Nc2ccc(F)cc2)C1=O (stereo not given)	nt	35.7	nt	-45.0
